Measurements taken from publication PMC4013241 (Molecular cancer therapeutics, 2014).
Marks after values point to notes of the source that are not given here.

What was measured:
[1] = test system: panel of 11 glioma models including a patient-derived model [GBM10]; assay: SRB cytotoxicity assay, panel of glioma models; assay type: cell-based, human; conditions: compared with U87 cells; Fig. S1
Akt = assay: Biochemical kinase screen
VEGFR3 = VEGFR3 (Homo sapiens, UniProt P35916); assay: Biochemical kinase screen
Sequence of VEGFR3 (P35916 25-1363): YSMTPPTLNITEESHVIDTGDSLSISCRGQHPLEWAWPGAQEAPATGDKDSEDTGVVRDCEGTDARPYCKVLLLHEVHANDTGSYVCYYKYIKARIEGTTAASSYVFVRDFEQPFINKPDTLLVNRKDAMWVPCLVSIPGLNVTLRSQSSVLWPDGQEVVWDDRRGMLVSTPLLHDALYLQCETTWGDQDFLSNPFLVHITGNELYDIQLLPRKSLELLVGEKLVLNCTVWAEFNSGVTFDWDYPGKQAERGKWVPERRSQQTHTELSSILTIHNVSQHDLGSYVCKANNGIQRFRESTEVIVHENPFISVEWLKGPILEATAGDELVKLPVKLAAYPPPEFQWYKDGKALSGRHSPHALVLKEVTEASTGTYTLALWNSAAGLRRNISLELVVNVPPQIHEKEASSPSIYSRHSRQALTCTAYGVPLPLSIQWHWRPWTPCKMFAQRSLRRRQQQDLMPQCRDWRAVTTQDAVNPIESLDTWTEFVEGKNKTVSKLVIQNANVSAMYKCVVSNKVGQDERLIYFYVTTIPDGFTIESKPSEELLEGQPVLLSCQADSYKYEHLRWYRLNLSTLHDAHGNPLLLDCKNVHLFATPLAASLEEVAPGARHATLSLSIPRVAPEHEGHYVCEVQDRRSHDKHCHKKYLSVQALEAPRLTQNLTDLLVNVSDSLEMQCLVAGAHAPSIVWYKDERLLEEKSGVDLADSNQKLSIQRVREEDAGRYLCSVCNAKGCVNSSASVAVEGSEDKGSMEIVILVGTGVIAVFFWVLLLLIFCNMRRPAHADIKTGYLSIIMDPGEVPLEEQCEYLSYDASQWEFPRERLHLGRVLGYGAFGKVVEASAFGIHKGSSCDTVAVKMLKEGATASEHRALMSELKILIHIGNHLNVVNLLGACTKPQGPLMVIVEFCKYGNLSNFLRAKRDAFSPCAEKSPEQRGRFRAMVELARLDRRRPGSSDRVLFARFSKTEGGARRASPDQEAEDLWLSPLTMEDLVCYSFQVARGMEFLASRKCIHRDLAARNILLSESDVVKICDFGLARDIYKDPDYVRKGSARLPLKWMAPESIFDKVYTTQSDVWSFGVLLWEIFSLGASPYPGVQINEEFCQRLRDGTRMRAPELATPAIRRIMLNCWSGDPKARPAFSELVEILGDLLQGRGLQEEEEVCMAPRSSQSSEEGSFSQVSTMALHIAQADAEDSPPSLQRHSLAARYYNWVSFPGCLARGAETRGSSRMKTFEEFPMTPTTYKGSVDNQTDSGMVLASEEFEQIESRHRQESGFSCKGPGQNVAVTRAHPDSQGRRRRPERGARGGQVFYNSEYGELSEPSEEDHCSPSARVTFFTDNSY

[2] = test system: phosphorylated Akt, CREB, JNK pan, Erk, p38γ; assay: Human phospho-MAPK array in U87 cells; assay type: cell-based; conditions: 6.3 μM, 1 h
Procedure, shortened: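 U87 cells on 10 cm plates were exposed to 6.3 μM test compound for 1 h, rinsed in cold PBS and lysed at 1 × 10^7 cells/ml, rocking 30 min at 4°C. 200 μg of supernatant protein was mixed with detection antibody cocktail for 1 h at room temperature. The mixture was applied to array membranes overnight at 4°C, then streptavidin-HRP for 30 min. Chemiluminescent spots were recorded on X-ray film.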

p-Akt [3] = assay: p-Akt in U87 cells by western blot / MSD assay; assay type: cell-based, human; conditions: 6.3 μM
Procedure, shortened: (§1)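 U87 cells received increasing test compound concentrations for 1 h, or 6.3 μM over a time course. Phospho- and total Akt/Erk were measured by western blot or MSD multispot immunoassay, loading 20 μg (Akt) or 5 μg (Erk) lysate in duplicate. Plates were incubated overnight at 4°C, then detection antibody for 2 h at room temperature. Signals were background-corrected; phospho/total percentage expressed relative to control.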

p-Erk [4] = assay: p-Erk in U87 cells by western blot / MSD assay; assay type: cell-based, human
Procedure, shortened: as §1

P70S6K phosphorylation = assay: Western blot of phosphorylated P70S6K in U87 cells; assay type: cell-based, human; conditions: 6.3 μM, 1 h, mean ± S.D.
Procedure, shortened: (§2)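 U87 cells in DMEM with 10% FBS at 37°C, 5% CO2, grown on 10 cm plates and exposed to test compound for 1 h. Lysed on ice in buffer containing PMSF, phosphatase and protease inhibitors; 20 μg protein run on SDS-PAGE and blotted to PVDF. Detected with IRDye/Alexa 680 secondaries and quantified by Odyssey imaging against total protein and β-actin, relative to control. Blots repeated at least three times.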

[5] = test system: 40S ribosomal protein S6 [rpS6] phosphorylation; assay: Western blot of phosphorylated rpS6 in U87 cells; assay type: cell-based, human; conditions: 6.3 μM, 1 h, mean ± S.D.
Procedure, shortened: as §2

Rb S780 phosphorylation = assay: Western blot of phosphorylated Rb S780 in U87 cells; assay type: cell-based, human; conditions: 6.3 μM, 1 h, mean ± S.D.
Procedure, shortened: as §2

p-mTOR [S2481 and 2448] = assay: Immunoblot of p-mTOR in U87 cells; assay type: cell-based, human; conditions: 6.3 μM ON123300 alone or with 13.3 μM GFN, 1 h
Procedure, shortened: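 U87 cells were treated 1 h with 6.3 μM test compound, 13.3 μM EGFR inhibitor or both. Lysis buffer held PMSF plus phosphatase and protease inhibitors; lysates were sonicated and spun at 21,000 × g. 20 μg protein per lane went on SDS-PAGE and PVDF, blocked in 5% milk. Primary antibody was 1 h at room temperature or overnight at 4°C. Bands quantified densitometrically as percentages; mean ± S.D. of three experiments.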

p-Akt [6] = assay: p-Akt in GBM39 cells; assay type: cell-based; conditions: Homo sapiens, GBM39, read-out: nadir p-Akt inhibition relative to the control
p-Erk [7] = assay: p-Erk in GBM39 cells; assay type: cell-based, human; conditions: 4μM
U87 cells [8] = assay: Flow cytometric cell cycle analysis; assay type: cell-based, human; conditions: 24 h
U87 cells [9] = assay: Annexin V apoptosis by flow cytometry; assay type: cell-based, human; conditions: 24 h
Procedure, shortened: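 U87 cells in 12-well plates, cultured overnight, then exposed 24 h to test compound (6.3 μM), an EGFR inhibitor (13.3 μM) or both. Floating and attached cells were pooled and stained with Annexin V-FITC (10 μg/ml) in HEPES-buffered saline (pH 7.4) with Ca2+ and Mg2+. Flow cytometry at 5000 events/sample. Reported as mean ± S.D. of three experiments.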

[10] = In vivo pharmacokinetics in mice bearing intracerebral U87 tumors; set-up: species or system mouse; conditions: for AUC / Kp / Tmax / clearance / Vd / half-life: NIH Swiss nude, mouse, iv; for Kp: Pbt (brain tumor partition coefficient, AUCbt/AUCp); for clearance: CL; for Vd: Vss; for half-life: t½; for peak concentration in brain: at 5 min
Procedure, shortened: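 Same intracerebral U87 nude-mouse model, single IV tail-vein bolus of 5 or 25 mg/kg. Plasma, normal brain and tumour were taken from 3–4 mice per time point (5 min–10 h). Tissues were saline-rinsed and homogenised 20% w/w in water. Samples (10 μl) were protein-precipitated with 40 μl cold acetonitrile and quantified by ESI LC/MS/MS. Noncompartmental analysis; AUC to last observable concentration by linear-log interpolation.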

[11] = test system: p-Erk in intracerebral U87 brain tumors; assay: In vivo pharmacodynamics: p-Erk in brain tumor; set-up: species or system mouse
Procedure, shortened: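 NIH Swiss nude mice carried U87 cells (10^6 in 10 μl PBS) implanted stereotactically into the caudate putamen. Test compound was given as an IV tail-vein bolus of 5 or 25 mg/kg, or 25 mg/kg 1 h after oral EGFR inhibitor (200 mg/kg). Tumours were collected from 5 min to 10 h (17 h with co-dosing) and lysed at 20 μl buffer/mg. Phospho/total Akt and Erk were measured by MSD as percent of control, at least three mice per time point. ABEC was reported in %-h.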

ABC transporters = conditions: based on previous studies; cited from earlier work
[12] = plasma, 5 mg/kg, ON123300 5 mg/kg IV
[13] = plasma, 25 mg/kg, ON123300 25 mg/kg IV

With `CN1CCN(c2ccc(Nc3ncc4cc(C#N)c(=O)n(C5CCCC5)c4n3)cc2)CC1` [ON123300] as the compound, how does the “inhibition of cell proliferation in a panel of 11 glioma models” value [1] read?
Its value is “quite comparable to that observed to U87 cells”.

What about the “direct inhibition of Akt” value (Akt) of the same compound?
Its value is “did not directly inhibit”.

What about the “inhibitory action against VEGFR3” value (VEGFR3) of the same compound?
Its value is “appreciable inhibitory action”.

What about the “p-Erk and p38γ levels” value [2] of the same compound?
Its value is “increased”.

What about the “phosphorylated Akt, CREB and JNK pan expression levels” value [2] of the same compound?
Its value is “decreased”.

And the “time of p-Akt nadir” value (p-Akt [3])?
The value was 30 min.

And the “phosphorylation of Akt relative to control” value (p-Akt [3]; 1 h, western blot, mean ± S.D.)?
The value was 40.1% ± 5.7.

And the “p-Erk relative to control” value (p-Erk [4]; 6.3 μM, 1 h, western blot, mean ± S.D.)?
The value was 120 % ± 6.9.

And the “p-Erk elevation relative to pre-treatment” value (p-Erk [4]; 6.3 μM, over 6 h)?
Its value is “about 2 fold”.

What about the “concentration giving 100% increase in p-Erk compared to vehicle” value (p-Erk [4]; 1 h, western blot and MSD) of the same compound?
The value was “about 7 μM”.

And the “phosphorylation of P70S6K relative to control” value (P70S6K phosphorylation)?
The value was 31.8 %± 2.1.

And the “phosphorylation of rpS6 relative to control” value [5]?
Its value is 60.5% ± 1.0.

What about the “phosphorylation of Rb S780 relative to control” value (Rb S780 phosphorylation) of the same compound?
Its value is 54.5% ± 6.3.

And the “expression of p-mTOR S2448” value (p-mTOR [S2481 and 2448])?
The value was 86% ± 3.1.

And the “expression of p-mTOR S2481” value (p-mTOR [S2481 and 2448])?
The value was 102% ± 5.2.

What about the inhibition at 4 µM (p-Akt [6]) of the same compound?
The inhibition at 4 µM was 55%.

And the “peak p-Erk activation relative to the control” value (p-Erk [7])?
Its value is 174%.

What about the “increase in the percentage of cells in the G2/M phase vs control” value (U87 cells [8]) of the same compound?
The value was ~2.5 fold.

And the “percentage of cells in the G2/M phase” value (U87 cells [8]; 6.3 μM ON123300 alone or with 13.3 μM GFN, control 10.4 ± 0.6%)?
The value was 38.2 ± 01.4%.

And the “apoptotic cell death (Annexin V staining)” value (U87 cells [9])?
The value was “induced cell death by apoptosis in a dose-dependent manner”.

What about the AUC ([10]; brain tumor, 5 mg/kg, AUCbt, ON123300 5 mg/kg IV) of the same compound?
The AUC was 6890 ng·h/mL.

What about the Kp ([10]; brain tumor, 5 mg/kg, ON123300 5 mg/kg IV) of the same compound?
The Kp was 5.7.

And the AUC ([10]; brain tumor, 25 mg/kg, AUCbt, brain tumor, ON123300 25 mg/kg IV 1 h after oral 200 mg/kg GFN)?
Its AUC is 49400 ng·h/mL.

And the AUC ([10]; brain tumor, 25 mg/kg, AUCbt, ON123300 25 mg/kg IV)?
Its AUC is 63200 ng·h/mL.

And the Kp ([10]; brain tumor, 25 mg/kg, ON123300 25 mg/kg IV)?
The Kp was 15.

What about the Tmax ([10]; brain tumor, 25 mg/kg, Tmax brain tumor, ON123300 25 mg/kg IV) of the same compound?
The Tmax was 1 h.

And the AUC ([10]; brain, 5 mg/kg, AUCb, ON123300 5 mg/kg IV)?
Its AUC is 3120 ng·h/mL.

What about the AUC ([10]; brain, 25 mg/kg, AUCb, ON123300 25 mg/kg IV) of the same compound?
The AUC was 11700 ng·h/mL.

What about the Tmax ([10]; brain, 25 mg/kg, Tmax brain, ON123300 25 mg/kg IV) of the same compound?
The Tmax was 0.083 h.

What about the AUC ([10]; plasma, 5 mg/kg, AUCp, ON123300 5 mg/kg IV) of the same compound?
The AUC was 1210 ng·h/mL.

What about the clearance [10, 12] of the same compound?
Its clearance is 69.1 mL/min/kg.

And the Vd ([10]; plasma, 5 mg/kg, plasma, ON123300 5 mg/kg IV)?
Its Vd is 3.6 L/kg.

And the half-life [10, 12]?
Its half-life is 1.5 h.

And the AUC ([10]; plasma, 25 mg/kg, AUCp, ON123300 25 mg/kg IV)?
Its AUC is 4220 ng·h/mL.

What about the clearance [10, 13] of the same compound?
Its clearance is 98.7 mL/min/kg.

What about the Vd ([10]; plasma, 25 mg/kg, plasma, ON123300 25 mg/kg IV) of the same compound?
The Vd was 10.2 L/kg.

What about the half-life [10, 13] of the same compound?
Its half-life is 1.5 h.

What about the “reduction in the total clearance of ON123300 in the presence of GFN” value ([10]; ON123300 25 mg/kg IV, oral 200 mg/kg GFN) of the same compound?
The value was 33%.

And the Cmax brain tumor ([10]; brain tumor, ON123300 5 mg/kg IV)?
Its Cmax brain tumor is 6493 ng/mL.

What about the Cmax brain tumor ([10]; brain tumor, ON123300 25 mg/kg IV) of the same compound?
Its Cmax brain tumor is 27250 ng/mL.

What about the Cmax brain tumor ([10]; brain tumor, ON123300 25 mg/kg IV 1 h after oral 200 mg/kg GFN) of the same compound?
The Cmax brain tumor was 20900 ng/mL.

What about the “peak concentration in brain” value ([10]; brain, ON123300 5 mg/kg IV) of the same compound?
Its value is 5735 ng/g.

And the “peak concentration in brain” value ([10]; brain, ON123300 25 mg/kg IV)?
Its value is 12432 ng/g.

What about the Cmax brain ([10]; brain, ON123300 25 mg/kg IV) of the same compound?
The Cmax brain was 12432.5 ng/mL.

What about the Cmax brain ([10]; brain, ON123300 25 mg/kg IV 1 h after oral 200 mg/kg GFN) of the same compound?
The Cmax brain was 16300 ng/mL.

What about the “increase in AUCp from 5 mg/kg to 25 mg/kg” value ([10]; plasma, IV) of the same compound?
The value was 3.5 fold.

What about the “p-Erk spike at 5 min” value ([11]; ON123300 5 mg/kg IV, 5 min) of the same compound?
Its value is 159%.

And the “p-Erk maximum relative to baseline” value ([11]; ON123300 25 mg/kg IV)?
Its value is 161%.

And the “p-Erk, of control, at 17 h” value ([11]; ON123300 25 mg/kg IV plus oral 200 mg/kg GFN, 17 h following the ON123300 dose)?
The value was 80%.

What about the p-Erk peak activation ([11]; ON123300 25 mg/kg IV plus oral 200 mg/kg GFN, at 5 min) of the same compound?
Its p-Erk peak activation is 120%.

What about the “ABEC p-Erk” value ([11]; ON123300 25 mg/kg IV plus oral 200 mg/kg GFN, below the baseline) of the same compound?
The value was 273.9 %-h.

What about the “ABEC p-Erk” value ([11]; ON123300 25 mg/kg IV, ABEC above the baseline) of the same compound?
The value was 144.1^# %_h.

What about the “ABEC p-Erk” value ([11]; ON123300 25 mg/kg IV, above the baseline) of the same compound?
The value was 144 %-h.

And the “substrate for the ABC transporters” value (ABC transporters)?
The value was “unlikely to be a substrate”.
